Measured values as given in ChEMBL document CHEMBL1121884, “Piperazinylquinoxalines with central serotoninmimetic activity” (1981).

What was measured:
Type in all cases: functional
Rattus norvegicus [1] = test: Ability to elicit head twitches in rats a response characteristic of a serotonin mimetic action in the central nervous system was measured after 4 mg/kg of ip administration; 4/12; conditions: route intraperitoneal
Method in brief: (§1)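 Female Sprague-Dawley rats (150-250 g), compound given ip in 1% methylcellulose vehicle, dose as base weight; quantal scoring of rats showing at least one head twitch during a 2-min observation beginning 30 min after dosing; usually six rats per dose level; vehicle controls run.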

Rattus norvegicus [2] = test: Ability to elicit head twitches in rats a response characteristic of a serotonin mimetic action in the central nervous system was measured after 0.4 mg/kg of ip administration; 0/12; conditions: route intraperitoneal; method in brief: as §1
Rattus norvegicus [3] = test: Ability to elicit head twitches in rats a response characteristic of a serotonin mimetic action in the central nervous system after 40 mg/kg of ip administration; 0/12; conditions: route intraperitoneal; method in brief: as §1
Rattus norvegicus [4] = test: Serotonin neuronal reuptake blocking activity was determined by the antagonism of the head twitch response induced in rats with p-chloromethamphetamine (PCMA) after 40 mg/kg of ip administration; 8/12; conditions: route intraperitoneal
Method in brief: (§2)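 Female Sprague-Dawley rats (150-250 g) dosed ip with compound (1% methylcellulose vehicle, dose as base weight), then p-chloromethamphetamine 6.0 mg/kg ip 1 h later; head twitches observed 30 min after PCMA; scored as rats not twitching; usually six rats per dose; ED50 = dose antagonizing PCMA head twitch in 50% of animals, with 95% confidence limits.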

Rattus norvegicus [5] = test: Serotonin neuronal reuptake blocking activity was determined by the antagonism of the head twitch response induced by treatment of rats with p-chloromethamphetamine (PCMA) after 4 mg/kg of ip administration; 2/12; conditions: route intraperitoneal; method in brief: as §2
Rattus norvegicus [6] = test: Serotonin neuronal reuptake blocking activity was determined by the antagonism of the head twitch response induced by treatment of rats with p-chloromethamphetamine (PCMA) after 0.4 mg/kg of ip administration; 1/12; conditions: route intraperitoneal; method in brief: as §2
Rattus norvegicus [7] = test: Ability to elicit head twitches in rats a response characteristic of a serotonin mimetic action in the central nervous system was measured after 4 mg/kg of ip administration; 2/10; conditions: route intraperitoneal
Rattus norvegicus [8] = test: Ability to elicit head twitches in rats a response characteristic of a serotonin mimetic action in the central nervous system was measured after 0.4 mg/kg of ip administration; 0/10; conditions: route intraperitoneal
Rattus norvegicus [9] = test: Ability to elicit head twitches in rats a response characteristic of a serotonin mimetic action in the central nervous system after 40 mg/kg of ip administration; 3/10; conditions: route intraperitoneal
Rattus norvegicus [10] = test: Serotonin neuronal reuptake blocking activity was determined by the antagonism of the head twitch response induced in rats with p-chloromethamphetamine (PCMA) after 40 mg/kg of ip administration;9/10; conditions: route intraperitoneal
Method in brief: (§3)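 Female Sprague-Dawley rats (150-250 g) dosed ip with compound in 1% methylcellulose vehicle. p-Chloromethamphetamine 6.0 mg/kg ip was given 1 h later, and head movements were observed 30 min after that. Scored as number of rats not showing head twitches. Six rats per dose unless otherwise noted. Doses expressed as base weight.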

Rattus norvegicus [11] = test: Serotonin neuronal reuptake blocking activity was determined by the antagonism of the head twitch response induced by treatment of rats with p-chloromethamphetamine (PCMA) after 4 mg/kg of ip administration; 7/10; conditions: route intraperitoneal; method in brief: as §3
Rattus norvegicus [12] = test: Serotonin neuronal reuptake blocking activity was determined by the antagonism of the head twitch response induced by treatment of rats with p-chloromethamphetamine (PCMA) after 0.4 mg/kg of ip administration; 6/10; conditions: route intraperitoneal; method in brief: as §3
[13] = target: T1, Serotonin (5-HT) receptor (Rattus norvegicus) (UniProt P35563+P35365+P32305+P31388+Q9JJ16+P28564+P30994+Q62758+P08909+P14842+P30940+P35364+P19327+P28565); test: (§4) Ability to elicit head twitches in rats (a serotonin mimetic response); design: concentration or dose not given beside the values; method in brief: as §1
[14] = target: T1, Serotonin (5-HT) receptor (Rattus norvegicus); test: as §4; design: concentration or dose not given beside the values; method in brief: as §1; remark: listed apart in the source
[15] = target: T1, Serotonin (5-HT) receptor (Rattus norvegicus); test: as §4; design: concentration or dose not given beside the values; method in brief: as §1; remark: listed apart in the source
Rattus norvegicus [16] = test: Serotonin neuronal reuptake blocking activity was determined by the antagonism of the head twitch response induced in rats with p-chloromethamphetamine (PCMA) after 40 mg/kg of ip administration; 2/4; conditions: route intraperitoneal; method in brief: as §2
[17] = target: Sodium-dependent serotonin transporter (Rattus norvegicus) (UniProt P31652); test: (§5) Serotonin neuronal reuptake blocking activity was determined by the antagonism of the head twitch response induced by treatment of rats; design: concentration or dose not given beside the values; method in brief: as §2
Sequence of Sodium-dependent serotonin transporter (Rattus norvegicus) (P31652 whole entry): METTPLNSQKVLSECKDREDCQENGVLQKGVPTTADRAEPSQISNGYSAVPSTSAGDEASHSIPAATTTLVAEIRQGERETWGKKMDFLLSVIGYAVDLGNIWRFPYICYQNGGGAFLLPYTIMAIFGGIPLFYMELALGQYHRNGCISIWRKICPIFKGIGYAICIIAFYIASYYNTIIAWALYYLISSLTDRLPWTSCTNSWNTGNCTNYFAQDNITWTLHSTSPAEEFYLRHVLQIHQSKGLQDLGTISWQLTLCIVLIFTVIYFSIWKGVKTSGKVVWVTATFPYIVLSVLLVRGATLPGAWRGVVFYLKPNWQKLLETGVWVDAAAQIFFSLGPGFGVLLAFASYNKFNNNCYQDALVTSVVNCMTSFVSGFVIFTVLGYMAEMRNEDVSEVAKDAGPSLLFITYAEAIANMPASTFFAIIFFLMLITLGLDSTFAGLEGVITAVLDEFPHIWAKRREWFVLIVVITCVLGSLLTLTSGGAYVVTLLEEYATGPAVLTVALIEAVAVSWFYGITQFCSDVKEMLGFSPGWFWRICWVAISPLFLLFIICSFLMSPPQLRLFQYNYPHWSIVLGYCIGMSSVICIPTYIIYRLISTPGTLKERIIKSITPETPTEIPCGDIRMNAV

[18] = target: Sodium-dependent serotonin transporter (Rattus norvegicus) (UniProt P31652); test: as §5; design: concentration or dose not given beside the values; method in brief: as §2; remark: listed apart in the source
[19] = target: Sodium-dependent serotonin transporter (Rattus norvegicus) (UniProt P31652); test: Serotonin neuronal reuptake blocking activity was determined by the antagonism of the head twitch response induced in rats; design: concentration or dose not given beside the values; method in brief: as §2
Rattus norvegicus [20] = test: Serotonin neuronal reuptake blocking activity was determined by the antagonism of the head twitch response induced by treatment of rats with p-chloromethamphetamine (PCMA) after 0.4 mg/kg of ip administration; conditions: route intraperitoneal; method in brief: as §2
Rattus norvegicus [21] = test: Serotonin neuronal reuptake blocking activity was determined by the antagonism of the head twitch response induced by treatment of rats with p-chloromethamphetamine (PCMA) after 4 mg/kg of ip administration; conditions: route intraperitoneal; method in brief: as §2

For `Cc1ccc2nc(N3CCNCC3)cnc2c1.Cl`, which Activity (Rattus norvegicus [1]) is on record?
The Activity was 4.

And the Activity (Rattus norvegicus [2])?
The Activity was 0.

And the Activity (Rattus norvegicus [3])?
The Activity was 0.

What about the PCMA antagonism (Rattus norvegicus [4]) of the same molecule?
The PCMA antagonism was 8.

What about the PCMA antagonism (Rattus norvegicus [5]) of the same molecule?
The PCMA antagonism was 2.

And the PCMA antagonism (Rattus norvegicus [6])?
Its PCMA antagonism is 1.

Which Activity (Rattus norvegicus [7]) does the source give for `Cl.FC(F)(F)c1ccc2nc(N3CCNCC3)cnc2c1` here?
The Activity was 2.

What about the Activity (Rattus norvegicus [8]) of the same molecule?
The Activity was 0.

And the Activity (Rattus norvegicus [9])?
Its Activity is 3.

What about the PCMA antagonism (Rattus norvegicus [10]) of the same molecule?
The PCMA antagonism was 9.

What about the PCMA antagonism (Rattus norvegicus [11]) of the same molecule?
The PCMA antagonism was 7.

And the PCMA antagonism (Rattus norvegicus [12])?
Its PCMA antagonism is 6.

How did the Activity [13] turn out when `Cl.Clc1cccc2nc(N3CCNCC3)cnc12` was run?
The Activity was 2.

And the Activity [14]?
Its Activity is 0.

What about the Activity [15] of the same molecule?
The Activity was 0.

What about the PCMA antagonism (Rattus norvegicus [16]) of the same molecule?
The PCMA antagonism was 2.

What about the PCMA antagonism [17] of the same molecule?
Its PCMA antagonism is 0.

And the PCMA antagonism [18]?
Its PCMA antagonism is 0.

How did the Activity [13] turn out when `Nc1ccc2nc(N3CCNCC3)cnc2c1` was run?
Its Activity is 2.

And the Activity [14]?
Its Activity is 1.

And the Activity [15]?
The Activity was 0.

What about the PCMA antagonism [19] of the same molecule?
The PCMA antagonism was 3.

What about the PCMA antagonism (Rattus norvegicus [20]) of the same molecule?
The PCMA antagonism was 2.

What about the PCMA antagonism (Rattus norvegicus [21]) of the same molecule?
The PCMA antagonism was 4.
